MC4R ag barr – MC4R agonists recruiting beta-arrestin, primary screen, cell-based, luminescence, agonist arm of biased-ligand search; Melanocortin receptor 4 (Homo sapiens), P32245; AID 540308, 2011; actives 0.98% (n = 360,000); activation, % at 8.9 µM; U2OS MC4R beta-arrestin complementation; percent of melanotan II response, DMSO zero;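 active = activation above a per-plate cutoff, the mean activation of sample wells on that plate plus 3 SD, cut at about 8% in these data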
TAAR1 ag – human TAAR1 agonists, primary screen, Fluo-8 calcium fluorescence, CHO RD-HGA16 cells | Trace amine-associated receptor 1 (Homo sapiens), Q96RJ0 | vehicle wells 0%, saturating PEA agonist 100% | activation, % at 3 µM | actives 0.99% (n = 360,000) | AID 624467, 2012;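 active = activation above the mean activation of all test compounds in the run plus 3 SD, cut at about 38% in these data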
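Test system: RD-HGA16 (CHO) cells co-expressing Gα16 and hTAAR1 | Doses: Single dose, 3 µM | Schedule: 17-24 h seeding, 75 min 37 °C dye, 30 min RT | Evaluation: % activation from peak over basal fluorescence ratio, DMSO-to-PEA scaled | Technique: Kinetic Fluo-8 calcium fluorescence | Benchmarks: Low control DMSO, high control PEA (EC100)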
MC4R antagonist – MC4R antagonists of cAMP signaling, primary screen, cell-based, TR-FRET, antagonist arm of biased-ligand search; Melanocortin receptor 4 (Homo sapiens), P32245; MC4R-expressing cells, MTII-stimulated cAMP, LANCE TR-FRET; inhibition, % at 6.5 µM; actives 0.48% (n = 360,000); AID 540295, 2011;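 active = inhibition above its plate's cutoff, the mean of tested wells on that plate plus 3 SD, cut at about 29% in these data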
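Assay system: U2OS cells stably expressing human melanocortin 4 receptor (MC4R) / Dosing: 6.5 µM / Timing: compound 30 min, challenge 1 h, detection 1 h / Measured by: Eu-cAMP/anti-cAMP TR-FRET, emission 671 nm / Replicates: singlicate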
Beta2AR agonist – beta2AR agonists driving receptor internalization, primary screen, cell-based, FAP fluorogen, flow cytometry | Beta-2 adrenergic receptor (Homo sapiens), P07550 | Am2.2-beta2AR cells | response, % (test concentration not listed) | actives 0.43% (n = 340,000);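 active = response above a set limit, near 3 SD of response in nonfluorescent compounds, cut at about 42% in these data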
Target sequence (P07550 whole entry, looked up): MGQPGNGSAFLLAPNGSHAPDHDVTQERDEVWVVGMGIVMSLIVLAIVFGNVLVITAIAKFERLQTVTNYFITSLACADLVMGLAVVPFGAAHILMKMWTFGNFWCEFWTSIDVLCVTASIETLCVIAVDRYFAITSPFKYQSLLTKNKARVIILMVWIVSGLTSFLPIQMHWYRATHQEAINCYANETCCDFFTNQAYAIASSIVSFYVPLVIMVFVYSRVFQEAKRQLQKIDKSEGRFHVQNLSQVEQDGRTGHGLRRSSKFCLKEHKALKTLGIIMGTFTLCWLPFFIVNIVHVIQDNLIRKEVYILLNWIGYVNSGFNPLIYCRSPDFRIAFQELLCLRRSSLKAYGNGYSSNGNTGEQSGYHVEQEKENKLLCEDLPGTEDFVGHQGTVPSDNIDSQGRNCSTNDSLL
TAAR1 antag – human TAAR1 antagonists, primary screen, Fluo-8 calcium fluorescence, CHO RD-HGA16 cells | inhibition, % at 3 µM | actives 1.5% (n = 360,000) | Trace amine-associated receptor 1 (Homo sapiens), Q96RJ0 | antagonist;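 active = inhibition above a per-plate cutoff, the mean inhibition of test compounds on that plate plus 3 SD, cut at about 49% in these data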
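Test system: hTAAR1-expressing CHO RD-HGA16 cells, Gα16-coupled; Probe or stimulus: EC80 β-phenethylamine stimulus; Compound dosing: single nominal final test compound concentration of 3 µM; Timing: 140 s kinetic read after compound, 140 s after agonist; Signal: Fluo-8 calcium-sensitive fluorescence; Measure: % inhibition of agonist calcium response; Controls: DMSO and EC80 PEA controls.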
m5-HT2A agonist – mouse Htr2a agonists via beta-arrestin recruitment, primary screen, cell-based, luminescence; activation, % at 7.6 µM; CHO-K1 mHTR2A beta-arrestin complementation; percent of 30 µM serotonin response; AID 624169, 2012; actives 0.66% (n = 360,000);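 active = activation above a run cutoff, the mean activation of all tested compounds plus 3 SD, cut at about 14% in these data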
Hits are given with their value; – = inactive; · = not tested or not shown. Compounds with a hit are over-represented: about 4.3% of the library has one in this group of screens.

SMILES	MC4R ag barr	TAAR1 ag	MC4R antagonist	Beta2AR agonist	TAAR1 antag	m5-HT2A agonist
O=[N+]([O-])c1ccc(/C=N/Nc2ccnc3cc(Cl)ccc23)o1	–	–	–	–	–	–
Cc1cnc(NC(=O)CSc2ncc(-c3ccccc3)n2Cc2ccco2)s1	–	58	–	–	78	–
O=C(COc1ccc2ccc(=O)oc2c1)Nc1cc([N+](=O)[O-])ccc1F	–	–	–	60.3	–	–
COc1ccc(-c2ccc(C(=O)Nc3ccc(C(C)C)cc3)c3occc23)c(C)c1	–	–	–	·	–	–
Cc1oc2c(c1C(=O)N1CCC(C)CC1)C(=O)c1ccccc1C2=O	·	–	·	·	–	·
O=C(NCCOc1ccccc1F)c1ccc2c(=O)n3c(nc2c1)CCC3	–	–	–	–	–	–
CCc1nc2ccc(C(=O)Nc3cccc(OCC(=O)N(C)C)c3)cn2c1N(C)Cc1cc2ccccc2s1	–	–	–	·	71	–
CC(C)(C)c1ccc(-c2cc(C(=O)NNC(=O)Nc3ccccc3)c3ccccc3n2)cc1	–	–	–	43	–	–
O=C(/C=C/c1cc(Br)ccc1O)c1ccco1	–	–	–	86	–	–
O=C(NNC(=O)c1cc(-c2cccnc2)nc2ccccc12)Nc1ccc(Cl)cc1	–	–	–	–	82	–
COc1cc(NC(=O)CSc2nnc(NC(C)C)s2)cc(OC)c1OC	–	–	–	–	–	–
COC(=O)N1Cc2ccnnc2CC1c1ccccc1-c1ccc(OC)cc1 (configuration not stated)	·	–	·	·	–	·
CC(C)c1c(O)ccc2c1CC[C@H]1C(C)(C)CCC[C@]21C	–	–	–	–	–	45
O=C(Nc1nccs1)c1sc2cc(Cl)ccc2c1Cl	10	–	–	–	–	–
CCCCNC(=S)N1CCN(CC)CC1	–	39	–	–	–	–
CCN(Cc1ccccc1)c1ccc(/C=N/N=C(N)N)cc1	–	–	–	63	–	–
COCCNc1nc(NCc2cccs2)nc2ccsc12	–	122	–	·	104	–
O=C(O)c1ccn(CSc2cc(Cl)ccc2Cl)n1	–	–	–	–	–	–
O=c1c2ccccc2nc(/C=C/c2ccccc2)n1CCCO	–	–	–	–	–	–
CC1=CC(=O)C=C(C)C1=NOS(=O)(=O)c1ccccc1	–	–	–	–	52	–
O=C(CSc1nnc(-c2ccccc2)c2ccccc12)NCCN1C(=O)CSC1=O	–	–	–	–	–	–
COC(=O)/C=C1\OC(C)c2ccccc21 (configuration not stated)	·	–	·	·	–	·
CC(C)Cn1c(N)c(C(=O)COC(=O)c2cc(S(=O)(=O)N3CCOCC3)ccc2Br)c(=O)n(C)c1=O	–	–	–	–	54	–
O=C(N[C@H](C(=O)N1CCC[C@H]1C(=O)NCCc1ccccc1Cl)c1ccccc1)C1CCCC1	·	–	·	·	–	·
Clc1ccc2nc(CSCc3ccccc3)cn2c1	–	–	–	–	–	–
COc1cc(/C=C/C(=O)OCC(=O)Nc2cc(S(=O)(=O)N(C)C)ccc2Cl)ccc1O	8.9	–	–	–	–	–

Screening results as filed in PubChem BioAssay.
